Data reported in paper PMC6226330 (ACS Infectious Diseases, 2018).
Read-outs that look alike come from different tables or passages of the source. One block for each compound: values may come before it.

What was measured:
[1] = test system: MRSA; assay: Bacterial burden ex vivo; type: in vivo, rat; conditions: four doses of 200 mg/kg subcutaneously over 20 h; untreated 9.0 ± 0.2
[2] = test system: MSSA; assay: Bacterial burden ex vivo; type: in vivo, rat; conditions: four doses of 200 mg/kg subcutaneously over 20 h; untreated 8.4 ± 0.1
[3] = test system: S. aureus (Newman); assay: Rat triceps infection versus sterile inflammation model, PET/CT and ex vivo; type: in vivo; conditions: for PET signal at infection site versus sterile inflammation: [18F]FDG PET, 60–80 min postinjection, P = 0.2, n = 4; for infected triceps to inflamed triceps ratio: PET
Method in brief: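 Rats received live S. aureus Newman (50 μL) in the right triceps and heat-killed bacteria in BHI (50 μL) in the left. After 20–24 h, tracer was given IV and dynamic PET/CT run up to 120 min. Uptake was %ID/cc, with blood taken from the left ventricle (n = 7, mean ± SEM). Ex vivo gamma counting gave %ID/g (n = 6). Groups were compared by two-tailed Mann-Whitney U test.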

[4] = test system: S. aureus; type: in vivo, rat; conditions: tracer containing 2 mg 19F-PABA, two hours after injection, ex vivo
Method in brief: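 Rats carried live S. aureus Newman in the right triceps and heat-killed bacteria in BHI in the left triceps (sterile inflammation). They received 29.6–37 MBq tracer spiked with 2 mg 19F-PABA via the tail vein. At 2 h animals were sacrificed. Organ radioactivity was gamma-counted and bacterial load determined by plating and CFU enumeration.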

[5] = test system: S. aureus (Newman); assay: Mouse S. aureus thigh infection model, PET and ex vivo biodistribution; type: in vivo
[6] = test system: J774 murine macrophages; assay: In vitro uptake of 2-[18F]F-PABA by mammalian cells; type: cell-based
Method in brief: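 J774.1 murine macrophages were cultured in RPMI GlutaMAX with 10% heat-inactivated FBS at 37 °C, 5% CO2. Tracer accumulation was gamma-counted in parallel with bacterial strains. At least six replicates were run. Values were expressed as percentage or normalized to total protein (Bradford).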

[7] = test system: S. aureus; assay: Compartment PK model of dynamic 2-[18F]F-PABA PET data; type: in vivo, rat; conditions: after 2 h, simulation with compartment PK model
Method in brief: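 Dynamic PET data came from blood and the infected right triceps of S. aureus-infected rats. Specific and nonspecific activities at the sites were then simulated.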

[8] = test system: S. aureus; assay: In vitro uptake of 2-[18F]F-PABA by S. aureus; type: cell-based
Method in brief: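 Cells were incubated with 10 kBq/mL 2-[18F]F-PABA at 37 °C with rapid agitation, with graded PABA concentrations for blocking. Cells were then pelleted, washed three times in PBS, and gamma-counted. At least six replicates were run per point. Data were expressed as percentage or normalized to total protein (Bradford).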

[9] = test system: MSSA and MRSA; type: in vivo, rat
Method in brief: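 Female Sprague-Dawley rats (10 weeks) received 50 μL S. aureus Newman (MSSA) in the right triceps and MRSA ATCC BAA1762 in the left triceps, each at 8 log10 CFU. Oxacillin began 2–4 h after infection: 4 subcutaneous 200 mg/kg doses over 20 h. Tracer was 22.2–44.4 MBq in saline by tail-vein catheter under anesthesia. PET/CT was done 2–4 h after the last dose.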

[10] = group not treated with oxacillin
[11] = oxacillin-treated, four doses of 200 mg/kg

SMILES: Cc1onc(-c2ccccc2)c1C(=O)N[C@@H]1C(=O)N2[C@@H]1SC(C)(C)[C@@H]2C(=O)O [oxacillin]
bacterial burden in left triceps (MRSA infection) [1]: 8.2 ± 0.3 log10 CFU/g
bacterial burden in right triceps (MSSA infection) [2]: 6.4 ± 0.4 log10 CFU/g

PET signal at infection site versus sterile inflammation [3]: not significantly different
PET signal at infection site versus sterile inflammation ([3]; listed as [^18F]F-FDG): no difference
SMILES: OC[C@H]1OC(O)[C@H]([18F])[C@@H](O)[C@@H]1O (stereo partly shown) [[^18F]FDG, [^18F]fluorodeoxyglucose, reference compound]

ratio of 2-[18F]F-PABA in infected triceps compared to inflamed muscle [4]: 9.38 ± 2.43
share of total activity at site of infection from specific accumulation [7]: ~60%
infected triceps to inflamed triceps ratio ([3]; 60 min): 5.52
infected triceps to inflamed triceps ratio ([3]; 120 min): 7.95
infected triceps to inflamed triceps ratio ([3]; after 10 min): ~2 fold
signal in infected triceps compared to inflamed muscle ([3]; post-mortem ex vivo analysis, %ID/g): 4.30 ± 0.82
PET signal in left triceps (MRSA infection) [9, 10]: 0.096 ± 0.039 %ID/cc
PET signal in right triceps (MSSA infection) [9, 10]: 0.087 ± 0.041 %ID/cc
PET signal in left triceps (MRSA infection) [9, 11]: 0.079 ± 0.036 %ID/cc
PET signal in right triceps (MSSA infection) [9, 11]: 0.025 ± 0.015 %ID/cc
SMILES: Nc1ccc(C(=O)O)c([18F])c1 [2-[^18F]F-PABA, 2-[^18F]fluoro-p-aminobenzoic acid]
tracer level in infected versus uninfected thighs ([5]; mouse thigh infection): significantly higher levels of tracer were found in the infected thighs than in uninfected thighs
elimination ([5]; mouse, PET and ex vivo tissue analysis): rapidly eliminated mainly through renal clearance
accumulation in mammalian cells [6]: not in mammalian cells
accumulation in viable versus heat-killed bacteria ([8]; S. aureus ATCC 29213): rapidly accumulated in viable cells but not in heat-killed bacteria
accumulation in clinical strains ([8]; four MSSA and six MRSA clinical strains): accumulates in all the clinical strains tested
